Data: ChEMBL document CHEMBL4699631, “Antimalarial and anti-inflammatory activities of new chloroquine and primaquine hybrids: Targeting the blockade of malaria parasite transmission” (Bioorg Med Chem, 2020)
Calls of active or inactive are those of the source. No cut-off for these calls is given here.

How the values were obtained:
[1] = Selectivity index, ratio of MDL50 for monkey BGM cells to IC50 for Plasmodium falciparum CQR (W2 clone) infected in human Erythrocyte; type: toxicity
Procedure, shortened: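 SI calculated as MLD50 in BGM cells (neutral red, 24 h) divided by IC50 against P. falciparum W2 (SYBR, 48 h).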

[2] = Cytotoxicty against mouse J774.A1 cells assessed as cell viability at 50 uM incubated for 24 hrs by resazurin dye based assay (reference value: 100 %); conditions: read-out: Activity
Procedure, shortened: (§1)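 J774A.1 macrophages grown in DMEM with 10% FBS and 0.1% gentamycin, seeded at 1×10^5 cells/well. Exposed to compounds at 0, 12.5, 25, 50 or 100 μM for 24 h. Resazurin (10 μg/ml) added for 3 h, then fluorescence read. Run in triplicate. Viability given as percent of 0.2% DMSO-treated cells.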

[3] = tested on: Plasmodium falciparum; assay: Antimalarial activity against Plasmodium falciparum CQR (W2 clone) infected in human erythrocyte assessed as reduction in parasite growth incubated for 48 hrs by SYBR assay; type: functional, organism-based
Procedure, shortened: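 W2 parasites cultured in A+ human erythrocytes in RPMI 1640 with ALBUMAX II, candle jar, 37 °C. Rings synchronized with sorbitol, then exposed to serial dilutions at 0.5% parasitemia and 2% hematocrit for 48 h at 37 °C. Lysis buffer with SYBR Safe, 30 min in the dark, fluorescence read at ex 485 nm. IC50 from sigmoid curve fit against drug-free control.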

[4] = Cytotoxicty against mouse J774.A1 cells assessed as cell viability at 12.5 uM incubated for 24 hrs by resazurin dye based assay (reference value: 100 %); conditions: read-out: Activity; procedure, shortened: as §1
[5] = tested on: Plasmodium berghei; assay: Antimalarial activity against Plasmodium berghei NK65 infected in mouse assessed as parasite growth at 25 mg/kg, po administered for 3 days and measured on day 7 Giemsa staining based assay; type: functional; conditions: time 7 day
Procedure, shortened: (§2)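 P. berghei NK65 kept by weekly blood passage in mice. Mice inoculated i.p. with 1×10^6 infected erythrocytes, randomized after about 24 h into groups of five. Oral dosing once daily for three days, vehicle 3% DMSO in RPMI. Test compounds given at 25 mg/kg, CQ control at 20 mg/kg. Parasitemia read on Giemsa-stained thin smears on days 5 and 7 and expressed relative to untreated mice.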

[6] = Cytotoxicity against monkey BGM cells assessed as reduction in cell viability incubated for 24 hrs by neutral red dye based assay; conditions: chlorocebus aethiops, read-out: MDL50
Procedure, shortened: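 BGM monkey kidney cells grown in RPMI 1640 with 10% heat-inactivated fetal serum and gentamicin, 5% CO2, 37 °C. Cells allowed to adhere for 24 h, then exposed to compounds at 1000–1 μg/mL for 24 h. Neutral red uptake for 3 h, formaldehyde/CaCl2 fix, alcohol-acetic acid elution, absorbance at 540 nm. Viability taken as percent of untreated cells after background subtraction. MLD50 derived from this.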

[7] = Cytotoxicty against mouse J774.A1 cells assessed as cell viability at 100 uM incubated for 24 hrs by resazurin dye based assay (reference value: 100 %); conditions: read-out: Activity; procedure, shortened: as §1
[8] = tested on: Plasmodium berghei; assay: Antimalarial activity against Plasmodium berghei NK65 infected in mouse assessed as parasite growth at 25 mg/kg, po administered for 3 days and measured on day 5 Giemsa staining based assay relative to control; type: functional; conditions: time 5 day; procedure, shortened: as §2
[9] = Cytotoxicty against mouse J774.A1 cells assessed as cell viability at 25 uM incubated for 24 hrs by resazurin dye based assay (reference value: 100 %); conditions: read-out: Activity; procedure, shortened: as §1
[10] = tested on: Plasmodium berghei; assay: Antimalarial activity against Plasmodium berghei NK65 infected in mouse assessed as increase in mouse survival rate at 25 mg/kg, po administered for 3 days and observed for 7 days; type: functional, organism-based; conditions: time 7.0 day
[11] = tested on: J774.A1; assay: Inhibition of LPS-induced TNFalpha production in mouse J774.A1 cells incubated for 24 hrs by ELISA; type: functional, cell-based; conditions: dose microM 0.5-25, time 24.0 hrs
Procedure, shortened: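 J774A.1 cells seeded at 2×10^6 cells/well. Pretreated with vehicle, dexamethasone 1 μM, or compounds at 0.5–25 μM. Stimulated with LPS 100 ng/ml for 24 h. Supernatants stored at −20 °C, then TNFα measured by sandwich ELISA in pg/mL. Triplicate, mean ± SEM.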

[12] = tested on: J774.A1; assay: Inhibition of LPS-induced NO production in mouse J774.A1 cells incubated for 24 hrs by Griess reagent based assay; type: functional, cell-based; conditions: dose microM 0.5-25, time 24.0 hrs
Procedure, shortened: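 Compounds made as 10 mM DMSO stocks and diluted in medium. J774A.1 cells pre-incubated with compounds at 25 μM for screening, or 0.5–25 μM for dose-response, with dexamethasone 1 μM or 0.2% DMSO as controls. Stimulated with LPS 37.5 ng/ml plus IFNγ 25 U/ml for 24 h at 37 °C, 5% CO2. Supernatant nitrite measured by Griess at 540 nm. Triplicate, mean ± SEM.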

[13] = tested on: Plasmodium gallinaceum; assay: Antimalarial activity against Plasmodium gallinaceum vectored in Aedes fluviatilis infected in chicken assessed as reduction in oocyst number at 25 mg/kg, po measured immediately by Giemsa staining based microscopic analysis; type: functional; conditions: time 0 hrs
Procedure, shortened: (§3)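 One-day-old chickens infected intramuscularly with P. gallinaceum-infected erythrocytes; parasitemia and gametocytemia followed by daily Giemsa-stained smears. Chickens with rising parasitemia below 10% fed to starved (12 h) female Ae. fluviatilis (kept 28 °C, 80% humidity) at 0 h (control) and 4 h after dosing (test compound 25–50 mg/kg; PQ 15 mg/kg). Oocyst counts and mosquito infection rates compared with nontreated groups.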

[14] = tested on: Plasmodium gallinaceum; assay: Antimalarial activity against Plasmodium gallinaceum vectored in Aedes fluviatilis infected in chicken assessed as reduction in parasite growth at 50 mg/kg, po measured immediately by Giemsa staining based microscopic analysis relative to control; type: functional; design: scale not given: the % may be the effect or the level left; conditions: time 0 hrs; procedure, shortened: as §3
[15] = tested on: Plasmodium gallinaceum; assay: Antimalarial activity against Plasmodium gallinaceum vectored in Aedes fluviatilis infected in chicken assessed as reduction in oocyst number at 25 mg/kg, po measured after 4 hrs by Giemsa staining based microscopic analysis relative to control; type: functional; design: scale not given: the % may be the effect or the level left; procedure, shortened: as §3
[16] = tested on: Plasmodium gallinaceum; assay: Antimalarial activity against Plasmodium gallinaceum vectored in Aedes fluviatilis infected in chicken assessed as reduction in gametocyte stage at 25 mg/kg, po measured immediately by Giemsa staining based microscopic analysis relative to control; type: functional; design: scale not given: the % may be the effect or the level left; conditions: time 0 hrs; procedure, shortened: as §3
[17] = tested on: Plasmodium gallinaceum; assay: Antimalarial activity against Plasmodium gallinaceum vectored in Aedes fluviatilis infected in chicken assessed as reduction in gametocyte stage at 50 mg/kg, po measured immediately by Giemsa staining based microscopic analysis relative to control; type: functional; design: scale not given: the % may be the effect or the level left; conditions: time 0 hrs; procedure, shortened: as §3
[18] = tested on: Plasmodium gallinaceum; assay: Antimalarial activity against Plasmodium gallinaceum vectored in Aedes fluviatilis infected in chicken assessed as reduction in oocyst number at 50 mg/kg, po measured after 4 hrs by Giemsa staining based microscopic analysis relative to control; type: functional; design: scale not given: the % may be the effect or the level left; procedure, shortened: as §3
[19] = tested on: Plasmodium gallinaceum; assay: Antimalarial activity against Plasmodium gallinaceum vectored in Aedes fluviatilis infected in chicken assessed as reduction in mosquito infection at 50 mg/kg, po measured after 4 hrs by Giemsa staining based microscopic analysis relative to control; type: functional; procedure, shortened: as §3
[20] = tested on: Plasmodium gallinaceum; assay: Antimalarial activity against Plasmodium gallinaceum vectored in Aedes fluviatilis infected in chicken assessed as reduction in oocyst number at 50 mg/kg, po measured immediately by Giemsa staining based microscopic analysis; type: functional; conditions: time 0 hrs; procedure, shortened: as §3
[21] = tested on: Plasmodium gallinaceum; assay: Antimalarial activity against Plasmodium gallinaceum vectored in Aedes fluviatilis infected in chicken assessed as reduction in parasite growth at 25 mg/kg, po measured immediately by Giemsa staining based microscopic analysis relative to control; type: functional; design: scale not given: the % may be the effect or the level left; conditions: time 0 hrs; procedure, shortened: as §3
[22] = tested on: Plasmodium gallinaceum; assay: Antimalarial activity against Plasmodium gallinaceum vectored in Aedes fluviatilis infected in chicken assessed as reduction in mosquito infection at 25 mg/kg, po measured immediately by Giemsa staining based microscopic analysis relative to control; type: functional; design: scale not given: the % may be the effect or the level left; conditions: time 0 hrs; procedure, shortened: as §3
[23] = tested on: Plasmodium gallinaceum; assay: Antimalarial activity against Plasmodium gallinaceum vectored in Aedes fluviatilis infected in chicken assessed as reduction in mosquito infection at 50 mg/kg, po measured immediately by Giemsa staining based microscopic analysis relative to control; type: functional; design: scale not given: the % may be the effect or the level left; conditions: time 0 hrs; procedure, shortened: as §3
[24] = tested on: Plasmodium gallinaceum; assay: Antimalarial activity against Plasmodium gallinaceum vectored in Aedes fluviatilis infected in chicken assessed as reduction in mosquito infection at 25 mg/kg, po measured after 4 hrs by Giemsa staining based microscopic analysis relative to control; type: functional; procedure, shortened: as §3
[25] = tested on: Plasmodium gallinaceum; assay: Antimalarial activity against Plasmodium gallinaceum vectored in Aedes fluviatilis infected in chicken assessed as reduction in parasite growth at 15 mg/kg, po measured immediately by Giemsa staining based microscopic analysis relative to control; type: functional; design: scale not given: the % may be the effect or the level left; conditions: time 0 hrs; procedure, shortened: as §3
[26] = tested on: Plasmodium gallinaceum; assay: Antimalarial activity against Plasmodium gallinaceum vectored in Aedes fluviatilis infected in chicken assessed as reduction in mosquito infection at 15 mg/kg, po measured after 4 hrs by Giemsa staining based microscopic analysis relative to control; type: functional; procedure, shortened: as §3
[27] = tested on: Plasmodium gallinaceum; assay: Antimalarial activity against Plasmodium gallinaceum vectored in Aedes fluviatilis infected in chicken assessed as reduction in oocyst number at 15 mg/kg, po measured immediately by Giemsa staining based microscopic analysis; type: functional; conditions: time 0 hrs; procedure, shortened: as §3
[28] = tested on: Plasmodium gallinaceum; assay: Antimalarial activity against Plasmodium gallinaceum vectored in Aedes fluviatilis infected in chicken assessed as reduction in gametocyte stage at 15 mg/kg, po measured immediately by Giemsa staining based microscopic analysis relative to control; type: functional; design: scale not given: the % may be the effect or the level left; conditions: time 0 hrs; procedure, shortened: as §3
[29] = tested on: Plasmodium gallinaceum; assay: Antimalarial activity against Plasmodium gallinaceum vectored in Aedes fluviatilis infected in chicken assessed as reduction in mosquito infection at 15 mg/kg, po measured immediately by Giemsa staining based microscopic analysis relative to control; type: functional; design: scale not given: the % may be the effect or the level left; conditions: time 0 hrs; procedure, shortened: as §3
[30] = tested on: Plasmodium gallinaceum; assay: Antimalarial activity against Plasmodium gallinaceum vectored in Aedes fluviatilis infected in chicken assessed as reduction in oocyst number at 15 mg/kg, po measured after 4 hrs by Giemsa staining based microscopic analysis relative to control; type: functional; design: scale not given: the % may be the effect or the level left; procedure, shortened: as §3
[31] = tested on: Plasmodium berghei; assay: Antimalarial activity against Plasmodium berghei NK65 infected in mouse assessed as parasite growth at 20 mg/kg, po administered for 3 days and measured on day 7 Giemsa staining based assay relative to control; type: functional; conditions: time 7 day; procedure, shortened: as §2
[32] = tested on: Plasmodium berghei; assay: Antimalarial activity against Plasmodium berghei NK65 infected in mouse assessed as parasite growth at 20 mg/kg, po administered for 3 days and measured on day 5 Giemsa staining based assay relative to control; type: functional; conditions: time 5 day; procedure, shortened: as §2
[33] = tested on: Plasmodium berghei; assay: Antimalarial activity against Plasmodium berghei NK65 infected in mouse assessed as increase in mouse survival at 20 mg/kg, po administered for 3 days and observed for 7 days; type: functional, organism-based; conditions: time 7.0 day

Row | Compound | selectivity ratio [1] | viability at 24 h, 50 µM [2] | IC50 [3] | viability at 24 h, 12.5 µM [4] | Activity [5] | CC50 at 24 h [6] | viability at 24 h, 100 µM [7] | Activity [8] | viability at 24 h, 25 µM [9] | Activity [10] | inhibition [11] | inhibition [12] | also measured
1 | CC(=O)Nc1ccccc1C(=O)C(=O)NCCCNc1ccnc2cc(Cl)ccc12 | > 400 | 89.1% | 0.2 µM | 100% | 15% | 91.7 µM | 67.6% | 0% | 100% | Active |  |  | 
2 | CC(=O)Nc1ccc(Cl)cc1C(=O)C(=O)NCCCNc1ccnc2cc(Cl)ccc12 | 258 | 82.7% | 0.12 µM | 100% | 0% | 30.9 µM | 10.7% | 0% | 100% | Active | Dose-dependent effect | Dose-dependent effect | 
3 | COc1cc(NC(C)CCCNC(=O)C(F)(F)c2cc(Cl)ccc2NC(C)=O)c2ncccc2c1 (stereo unspecified) | 1.6 | 56.2% | 8.4 µM | 100% |  | 13.6 µM | 33.9% |  | 96.8% |  | Dose-dependent effect | Dose-dependent effect | Activity [13]: 56; Activity [14]: 10.3%; Activity [15]: 0%; Activity [16]: 41%; Activity [17]: 42%; Activity [18]: 81.3%; inhibition in vivo at 50 mg/kg [19]: 15%; Activity [20]: 166; Activity [21]: 4.7%; Activity [22]: 89%; Activity [23]: 95%; inhibition in vivo at 25 mg/kg [24]: 5%
4 | COc1cc(NC(C)CCCN)c2ncccc2c1 (stereo unspecified) [PRIMAQUINE] | 255 |  | 1.9 µM |  |  | 483 µM |  |  |  |  |  |  | Activity [25]: 7%; inhibition in vivo at 15 mg/kg [26]: 100%; Activity [27]: 41; Activity [28]: 45%; Activity [29]: 85%; Activity [30]: 100%
5 | CCN(CC)CCCC(C)Nc1ccnc2cc(Cl)ccc12 (stereo unspecified) [CHLOROQUINE] |  |  |  |  |  | 457 µM |  |  |  |  |  |  | Activity [31]: 99%; Activity [32]: 99%; Activity [33]: Active
6 | CC(=O)Nc1ccccc1C(=O)C(=O)NCCCCNc1ccnc2cc(Cl)ccc12 | > 700 | 83.4% | 0.18 µM | 98.4% | 2% | 124 µM | 10.1% | 0% | 100% |  | inactive |  | 
